# Experiments:
# [1] = test system: Plasma; assay: Adsorption in rhesus monkey plasma at 1 mg/ml after 2 hrs by HPLC analysis; format: ADME, cell-free, Macaca mulatta
# Method in brief: (§1)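 Macaque whole blood (1.0 mL) spiked with 2-HCl in saline (5 mg/mL stock, 0.25 mL), incubated 37°C for 0, 1 or 2 h. Plasma and blood cells separated by centrifugation; cells brought to 1.0 mL with PBS, and an aliquot sonicated. In the re-addition arm, plasma was added to 1 h cells and incubated 1 h more. MeOH-extracted supernatants, phenol internal standard 600 µg/mL final, analyzed by HPLC.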
# [2] = Adsorption in rhesus monkey blood cells assessed as YYA-021 level at 1 mg/ml after 1 hr followed by plasma addition by HPLC analysis; format: ADME, cell-based, Macaca mulatta; method in brief: as §1
# [3] = Adsorption in rhesus monkey blood cells assessed as YYA-021 level at 1 mg/ml after 1 hr by HPLC analysis; format: ADME, cell-based, Macaca mulatta; method in brief: as §1
# [4] = test system: Plasma; assay: Adsorption in rhesus monkey plasma at 1 mg/ml after 1 hr followed by plasma addition by HPLC analysis; format: ADME, cell-free, Macaca mulatta; method in brief: as §1
# [5] = test system: Plasma; assay: Adsorption in rhesus monkey plasma at 1 mg/ml measured immediately by HPLC analysis; format: ADME, cell-free, Macaca mulatta; method in brief: as §1
# [6] = Plasma concentration in rhesus monkey at 13.4 mg/kg, iv after 4 hrs by HPLC analysis; format: ADME, organism-based, Macaca mulatta; set-up: dose 13.4 mg/kg, route intravenous
# Method in brief: (§2)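 Macaque given 70.6 mg 2-HCl in 30 mL 0.1 M sodium phosphate buffer with NaCl, pH 7.4, by cephalic vein injection. Blood (3.0 mL) taken at 0, 0.5, 1, 2, 4 and 24 h, and plasma stored at -80°C. Plasma extracted with MeOH and spiked with phenol (150 µg/mL final). Quantified by HPLC on a 20–35% CH3CN (0.1% TFA) gradient over 30 min.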
# [7] = Plasma concentration in Jcl:Sprague-Dawley rat at 14 mg/kg, iv after 15 mins by HPLC analysis; format: ADME, organism-based; set-up: dose 14 mg/kg, route intravenous
# Method in brief: (§3)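 6-week-old Jcl:SD rats given 2.5 mg 2-HCl in 1.0 mL saline by tail-vein injection. Tail-vein blood drawn at 15, 30, 45, 60, 120 and 240 min and centrifuged to plasma. Plasma stored at -80°C, mixed with phenol internal standard (62.5 µg/mL final), filtered and quantified by HPLC. Standard curve from peak-area ratio to phenol.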
# [8] = test system: Plasma; assay: Adsorption in rhesus monkey plasma assessed as YYA-021 level at 1 mg/ml after 1 hr by HPLC analysis; format: ADME, cell-free, Macaca mulatta; method in brief: as §1
# [9] = test system: Rattus norvegicus; assay: Toxicity in Jcl:Sprague-Dawley rat assessed as change in body weight at 5 mg/kg, iv after 2 weeks relative to control; format: organism-based; set-up: dose 5 mg/kg, route intravenous; conditions: in vivo, 336 h
# [10] = Plasma concentration in rhesus monkey at 13.4 mg/kg, iv after 0.5 hrs by HPLC analysis; format: ADME, organism-based, Macaca mulatta; set-up: dose 13.4 mg/kg, route intravenous; method in brief: as §2
# [11] = test system: Plasma; assay: Adsorption in rhesus monkey plasma at 1 mg/ml after 1 hr by HPLC analysis; format: ADME, cell-free, Macaca mulatta; method in brief: as §1
# [12] = test system: Rhesus monkey; assay: Toxicity in iv dosed rhesus monkey; format: organism-based, Macaca mulatta; conditions: in vivo
# [13] = Adsorption in rhesus monkey blood cells at 1 mg/ml after 1 hr by HPLC analysis; format: ADME, cell-based, Macaca mulatta; method in brief: as §1
# [14] = test system: Rattus norvegicus; assay: Toxicity in iv dosed Jcl:Sprague-Dawley rat assessed as renal and hepatic dysfunction; format: organism-based; conditions: in vivo
# [15] = test system: Plasma; assay: Adsorption in rhesus monkey plasma assessed as YYA-021 level at 1 mg/ml preincubated for 1 hr followed by plasma addition measured after 1 hr by HPLC analysis; format: ADME, cell-free, Macaca mulatta; method in brief: as §1
# [16] = Plasma concentration in Jcl:Sprague-Dawley rat at 14 mg/kg, iv after 240 mins by HPLC analysis; format: ADME, organism-based; set-up: dose 14 mg/kg, route intravenous; method in brief: as §3
# [17] = Plasma concentration in rhesus monkey at 13.4 mg/kg, iv after 2 hrs by HPLC analysis; format: ADME, organism-based, Macaca mulatta; set-up: dose 13.4 mg/kg, route intravenous; method in brief: as §2
# [18] = Plasma concentration in Jcl:Sprague-Dawley rat at 14 mg/kg, iv after 30 mins by HPLC analysis; format: ADME, organism-based; set-up: dose 14 mg/kg, route intravenous; method in brief: as §3
# [19] = test system: Plasma; assay: Adsorption in rhesus monkey plasma at 1 mg/ml preincubated for 1 hr followed by plasma addition measured after 1 hr by HPLC analysis; format: ADME, cell-free, Macaca mulatta; method in brief: as §1
# [20] = Adsorption in rhesus monkey blood cells at 1 mg/ml measured immediately by HPLC analysis; format: ADME, cell-based, Macaca mulatta; method in brief: as §1
# [21] = Adsorption in rhesus monkey blood cells assessed as YYA-021 level at 1 mg/ml measured immediately by HPLC analysis; format: ADME, cell-based, Macaca mulatta; method in brief: as §1
# [22] = test system: Plasma; assay: Adsorption in rhesus monkey plasma assessed as YYA-021 level at 1 mg/ml measured immediately by HPLC analysis; format: ADME, cell-free, Macaca mulatta; method in brief: as §1
# [23] = test system: Plasma; assay: Plasma concentration in rhesus monkey at 13.4 mg/kg, iv measured immediately by HPLC analysis; format: ADME, organism-based, Macaca mulatta; set-up: dose 13.4 mg/kg, route intravenous; conditions: in vivo; method in brief: as §2
# [24] = Plasma concentration in Jcl:Sprague-Dawley rat at 14 mg/kg, iv after 60 mins by HPLC analysis; format: ADME, organism-based; set-up: dose 14 mg/kg, route intravenous; method in brief: as §3
# [25] = Adsorption in rhesus monkey blood cells assessed as YYA-021 level at 1 mg/ml after 2 hrs by HPLC analysis; format: ADME, cell-based, Macaca mulatta; method in brief: as §1
# [26] = Plasma concentration in rhesus monkey at 13.4 mg/kg, iv after 24 hrs by HPLC analysis; format: ADME, organism-based, Macaca mulatta; set-up: dose 13.4 mg/kg, route intravenous; method in brief: as §2
# [27] = test system: Plasma; assay: Adsorption in rhesus monkey plasma assessed as YYA-021 level at 1 mg/ml after 1 hr followed by plasma addition by HPLC analysis; format: ADME, cell-free, Macaca mulatta; method in brief: as §1
# [28] = test system: Rhesus monkey; assay: Toxicity in rhesus monkey assessed as prolonged PR interval in bradycardia at 70.6 mg, iv; format: organism-based, Macaca mulatta; conditions: in vivo
# [29] = test system: Rhesus monkey; assay: Toxicity in rhesus monkey assessed as mydriasis at 70.6 mg, iv; format: organism-based, Macaca mulatta; conditions: in vivo
# [30] = Adsorption in rhesus monkey blood cells at 1 mg/ml after 2 hrs by HPLC analysis; format: ADME, cell-based, Macaca mulatta; method in brief: as §1
# [31] = Adsorption in rhesus monkey blood cells at 1 mg/ml after 1 hr followed by plasma addition by HPLC analysis; format: ADME, cell-based, Macaca mulatta; method in brief: as §1
# [32] = test system: Rhesus monkey; assay: Toxicity in rhesus monkey assessed as prolonged PR interval in electrocardiogram at 70.6 mg, iv; format: organism-based, Macaca mulatta; conditions: in vivo
# [33] = Plasma concentration in rhesus monkey at 13.4 mg/kg, iv after 1 hr by HPLC analysis; format: ADME, organism-based, Macaca mulatta; set-up: dose 13.4 mg/kg, route intravenous; method in brief: as §2
# [34] = Plasma concentration in Jcl:Sprague-Dawley rat at 14 mg/kg, iv after 45 mins by HPLC analysis; format: ADME, organism-based; set-up: dose 14 mg/kg, route intravenous; method in brief: as §3
# [35] = Half life in Jcl:Sprague-Dawley rat at 2.5 mg, iv by HPLC analysis; conditions: in vivo
# [36] = Half life in rhesus monkey at 13.4 mg/kg, iv by HPLC analysis; format: ADME, organism-based, Macaca mulatta; set-up: dose 13.4 mg/kg, route intravenous; conditions: in vivo
# Method in brief: (§4)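 Dosed by cephalic vein injection in 30 mL 0.1 M sodium phosphate buffer with NaCl, pH 7.4. Blood (3.0 mL) was drawn at 0, 0.5, 1, 2, 4 and 24 h. Plasma was separated and stored at -80°C, then MeOH-extracted. Supernatant was spiked with phenol internal standard (final 150 µg/mL) and filtered for HPLC, quantified against a peak-area-ratio calibration curve.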
# [37] = Volume of distribution in rhesus monkey at 13.4 mg/kg, iv after 24 hrs by HPLC analysis; format: ADME, organism-based, Macaca mulatta; set-up: dose 13.4 mg/kg, route intravenous; conditions: in vivo; method in brief: as §4
# [38] = Initial plasma concentration in rhesus monkey at 13.4 mg/kg, iv; format: ADME, organism-based, Macaca mulatta; set-up: dose 13.4 mg/kg, route intravenous; method in brief: as §4
# [39] = Initial plasma concentration in Jcl:Sprague-Dawley rat at 14 mg/kg, iv by HPLC analysis; format: ADME, organism-based; set-up: dose 14 mg/kg, route intravenous
# Method in brief: (§5)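 Jcl:SD rats (6 weeks old) dosed iv via tail vein with 2.5 mg 2-HCl in 1.0 mL saline. Plasma sampled from 15 to 240 min and assayed by HPLC with phenol internal standard. Parameters derived from the plasma concentration–time course.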
# [40] = test system: Rattus norvegicus; assay: Volume of distribution in Jcl:Sprague-Dawley rat at 14 mg/kg, iv by HPLC analysis; format: ADME, organism-based; set-up: dose 14 mg/kg, route intravenous; conditions: in vivo; method in brief: as §5
compound,measurement,setting,value
Cc1ccc(NC(=O)C(=O)NC2CC(C)(C)NC(C)(C)C2)cc1.Cl,Activity,[1],105 µg/mL
same,Activity,[2],17.9 µg/mL
same,Activity,[3],67.2 µg/mL
same,Activity,[4],102.9 µg/mL
same,Activity,[5],133.7 µg/mL
same,concentration at 4 h,[6],392 ng/mL
same,concentration at 0.25 h,[7],6010 ng/mL
same,Activity,[8],102 µg/mL
same,Activity,[9],Non-toxic
same,concentration at 0.5 h,[10],1330 ng/mL
same,Activity,[11],113.6 µg/mL
same,MTD,[12],35.3 mg
same,Activity,[13],74.8 µg/mL
same,MTD,[14],2.5 mg
same,Activity,[15],46 µg/mL
same,concentration at 4 h,[16],1120 ng/mL
same,concentration at 2 h,[17],1090 ng/mL
same,concentration at 0.5 h,[18],2100 ng/mL
same,Activity,[19],51.2 µg/mL
same,Activity,[20],71.5 µg/mL
same,Activity,[21],64.2 µg/mL
same,Activity,[22],120 µg/mL
same,Cp,[23],149 ng/mL
same,concentration at 1 h,[24],620 ng/mL
same,Activity,[25],61 µg/mL
same,concentration at 24 h,[26],415 ng/mL
same,Activity,[27],92.4 µg/mL
same,Activity,[28],Toxic
same,Activity,[29],Toxic
same,Activity,[30],68 µg/mL
same,Activity,[31],19.9 µg/mL
same,Activity,[32],Toxic
same,concentration at 1 h,[33],1260 ng/mL
same,concentration at 0.75 h,[34],1510 ng/mL
Cc1ccc(NC(=O)C(=O)NC2CC(C)(C)NC(C)(C)C2)cc1,half-life,[35],8.46 min
same,half-life,[36],98.4 min
same,Vd,[37],47.1 L
same,C0,[38],1500 ng/mL
same,C0,[39],17300 ng/mL
same,Vd,[40],145 mL

# Source: ChEMBL document CHEMBL3091309, “A CD4 mimic as an HIV entry inhibitor: pharmacokinetics” (Bioorg Med Chem, 2013)
